Source: ChEMBL document CHEMBL4184291, “Discovery of N-arylpyrroles as agonists of GPR120 for the treatment of type II diabetes” (Bioorg Med Chem Lett, 2018)

Tests used:
[1] = system: Mus musculus; assay: Antidiabetic activity in diet-induced obese C57Bl/6 mouse model assessed as plasma concentration required to show reduction in glucose level at 3 mg/kg administered 30 mins prior to glucose challenge measured up to 90 mins post dose by OGTT; assay type: functional
[2] = system: Mus musculus; assay: Antiobesity activity in diet-induced obesity C57Bl6/J mouse model assessed as basal insulin level in plasma at 30 mg/kg qd for 15 days measured on day 15 post 6 hrs fasting (reference value: 16959 +/- 4943 pg/ml); assay type: functional
[3] = species: Homo sapiens; assay: Selectivity ratio of EC50 for human GPR40 to EC50 for recombinant human GPR120 expressed in HEK293 cells; assay type: cell-based
[4] = system: Mus musculus; assay: Antiobesity activity in diet-induced obesity C57Bl6/J mouse model assessed as basal insulin level in plasma at 10 mg/kg bid for 15 days measured on day 15 post 6 hrs fasting (reference value: 16959 +/- 4943 pg/ml); assay type: functional
[5] = system: Cavia porcellus; assay: Cardiotoxicity in guinea pig assessed as decrease in mean arterial blood pressure at 22.4 mg/kg; assay type: toxicity, organism-based; parameters: scale not given: the % may be the effect or the level left; settings: in vivo
[6] = Clearance in rat at 2 mg/kg, iv by LC-MS/MS analysis; assay type: ADME, organism-based; settings: in vivo
[7] = molecular target: T1, Free fatty acid receptor 4 (Homo sapiens, UniProt Q5NUL3); assay: Agonist activity at GPR120 in human HT-29 cells assessed as intracellular calcium flux; assay type: functional, cell-based
T1 sequence (Q5NUL3 whole entry): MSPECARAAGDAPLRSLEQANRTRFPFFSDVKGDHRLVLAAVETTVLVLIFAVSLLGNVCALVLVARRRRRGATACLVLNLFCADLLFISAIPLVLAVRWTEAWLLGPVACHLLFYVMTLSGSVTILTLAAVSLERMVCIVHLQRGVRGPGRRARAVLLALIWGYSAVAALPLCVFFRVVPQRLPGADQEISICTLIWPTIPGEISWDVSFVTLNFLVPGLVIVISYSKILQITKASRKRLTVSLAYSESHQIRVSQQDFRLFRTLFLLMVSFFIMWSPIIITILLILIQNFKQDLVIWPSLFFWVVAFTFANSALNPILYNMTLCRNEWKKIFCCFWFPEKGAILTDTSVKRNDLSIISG
In short: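 Calcium-flux EC50 measured in HT-29 cells, a low-expressing line with endogenous GPR120.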

[8] = system: Mus musculus; assay: Antidiabetic activity in diet-induced obese C57Bl/6 mouse model assessed as change in plasma glucose AUC at 3 mg/kg, po administered 30 mins prior to glucose challenge measured up to 90 mins post dose by OGTT; assay type: functional
In short: (§1)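 Diet-induced obese mice dosed orally at 0.1–3.0 mg/kg 30 min before an oral glucose load (time 0). Glucose followed from 30 min pre-glucose to 90 min post-glucose. Saxagliptin 1 mg/kg was the positive control.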

[9] = system: Mus musculus; assay: Antidiabetic activity in diet-induced obese C57Bl/6 mouse model assessed as plasma glucose AUC at 10 mg/kg administered 30 mins prior to glucose challenge measured up to 90 mins post dose by ipGTT (reference value: 10113 mg/dL.min); assay type: functional, organism-based; parameters: time < 1.5 hr, dose 10 mg/kg
In short: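 Intraperitoneal glucose tolerance test with 10 mg/kg dosing, run in GPR120 knockout mice and in wild-type mice.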

[10] = Half life in rat liver microsomes; assay type: ADME, microsome
[11] = system: Mus musculus; assay: Antidiabetic activity in diet-induced obese C57Bl/6 mouse model assessed as change in plasma glucose AUC at 1 mg/kg, po administered 30 mins prior to glucose challenge measured up to 90 mins post dose by OGTT; assay type: functional; in short: as §1
[12] = Half life in human liver microsomes; assay type: ADME, microsome
[13] = Cmax in rat at 10 mg/kg, po by LC-MS/MS analysis; assay type: ADME, organism-based; parameters: dose 10 mg/kg, route oral; settings: in vivo
[14] = molecular target: Free fatty acid receptor 1 (Mus musculus, UniProt Q76JU9); assay: Agonist activity at mouse GPR40; assay type: functional
[15] = Half life in mouse at 1.15 mg/kg, iv by LC-MS/MS analysis; assay type: ADME, organism-based; settings: in vivo
[16] = molecular target: Cytochrome P450 2C9 (Homo sapiens, UniProt P11712); assay: Inhibition of CYP2C9 (unknown origin); assay type: ADME
[17] = system: Mus musculus; assay: Antiobesity activity in diet-induced obesity C57Bl6/J mouse model assessed as change in plasma insulin level at 10 mg/kg bid for 15 days measured on day 15 post 6 hrs fasting; assay type: functional
[18] = system: Cavia porcellus; assay: Cardiotoxicity in guinea pig assessed as effect on QT interval at 22.4 mg/kg; assay type: toxicity, organism-based; settings: in vivo
[19] = Clearance in mouse at 1.15 mg/kg, iv by LC-MS/MS analysis; assay type: ADME, organism-based; settings: in vivo
[20] = species: Mus musculus; assay: Selectivity ratio of EC50 for mouse GPR40 to EC50 for recombinant mouse GPR120 expressed in HEK293 cells; assay type: cell-based
[21] = system: Cavia porcellus; assay: Cardiotoxicity in guinea pig assessed as effect on PQ interval at 22.4 mg/kg; assay type: toxicity, organism-based; settings: in vivo
[22] = Plasma concentration in mouse at 3 mg/kg; assay type: ADME, organism-based; settings: in vivo
In short: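 Plasma exposure for a 3 mg/kg oral dose in mice was predicted from the mouse PK study, not measured directly. It was expressed as ng/mL and converted to µM.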

[23] = system: Cavia porcellus; assay: Cardiotoxicity in guinea pig assessed as effect on ECG morphology at 22.4 mg/kg; assay type: toxicity, organism-based; settings: in vivo
[24] = molecular target: 5-hydroxytryptamine receptor 2B (Homo sapiens) (UniProt P41595); assay: Displacement of [125I](+/-)DOI from recombinant human 5-HT2B at 10 uM after 60 mins by scintillation counting method relative to control
[25] = Oral bioavailability in dog at 5 mg/kg by LC-MS/MS analysis; assay type: ADME, organism-based, Canis lupus familiaris; settings: in vivo
[26] = system: Mus musculus; assay: Oral bioavailability in mouse at 14.6 mg/kg by LC-MS/MS analysis; assay type: ADME, organism-based; settings: in vivo
[27] = system: Mus musculus; assay: Antiobesity activity in diet-induced obesity C57Bl6/J mouse model assessed as basal glucose level in plasma at 30 mg/kg qd for 15 days measured on day 15 post 6 hrs fasting (reference value: 187 +/- 24 mg/dL); assay type: functional
[28] = molecular target: T2, Cytochrome P450 1A2 (Homo sapiens, UniProt P05177); assay: Inhibition of CYP1A2 (unknown origin); assay type: ADME
T2 sequence (P05177 whole entry): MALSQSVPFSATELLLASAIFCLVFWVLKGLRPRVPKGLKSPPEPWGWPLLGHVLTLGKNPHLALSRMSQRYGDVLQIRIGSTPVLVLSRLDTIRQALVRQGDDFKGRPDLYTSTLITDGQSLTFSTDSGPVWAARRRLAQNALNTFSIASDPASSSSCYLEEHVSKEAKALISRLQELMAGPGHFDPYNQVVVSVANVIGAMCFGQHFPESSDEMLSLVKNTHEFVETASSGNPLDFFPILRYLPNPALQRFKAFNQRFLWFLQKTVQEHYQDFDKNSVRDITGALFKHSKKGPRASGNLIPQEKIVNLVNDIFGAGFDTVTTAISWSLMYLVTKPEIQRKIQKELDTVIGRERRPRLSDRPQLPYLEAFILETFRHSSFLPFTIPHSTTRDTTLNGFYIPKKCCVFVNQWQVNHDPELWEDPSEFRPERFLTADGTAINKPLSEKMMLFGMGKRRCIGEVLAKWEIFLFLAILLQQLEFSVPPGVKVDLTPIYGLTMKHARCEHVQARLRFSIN

[29] = system: Mus musculus; assay: Antiobesity activity in diet-induced obesity C57Bl6/J mouse model assessed as change in plasma glucose level at 10 mg/kg bid for 15 days measured on day 15 post 6 hrs fasting; assay type: functional

Free fatty acid receptor 1, sequence (Q76JU9 whole entry): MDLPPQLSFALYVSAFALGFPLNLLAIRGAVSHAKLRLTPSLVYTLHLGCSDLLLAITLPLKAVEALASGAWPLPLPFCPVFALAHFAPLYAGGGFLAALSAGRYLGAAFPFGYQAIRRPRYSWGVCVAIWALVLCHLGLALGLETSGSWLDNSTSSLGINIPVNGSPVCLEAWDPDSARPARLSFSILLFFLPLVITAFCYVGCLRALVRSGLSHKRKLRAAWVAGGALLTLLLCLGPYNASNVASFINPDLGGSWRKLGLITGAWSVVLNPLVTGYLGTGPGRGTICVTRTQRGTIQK
5-hydroxytryptamine receptor 2B (Homo sapiens), sequence (P41595 whole entry): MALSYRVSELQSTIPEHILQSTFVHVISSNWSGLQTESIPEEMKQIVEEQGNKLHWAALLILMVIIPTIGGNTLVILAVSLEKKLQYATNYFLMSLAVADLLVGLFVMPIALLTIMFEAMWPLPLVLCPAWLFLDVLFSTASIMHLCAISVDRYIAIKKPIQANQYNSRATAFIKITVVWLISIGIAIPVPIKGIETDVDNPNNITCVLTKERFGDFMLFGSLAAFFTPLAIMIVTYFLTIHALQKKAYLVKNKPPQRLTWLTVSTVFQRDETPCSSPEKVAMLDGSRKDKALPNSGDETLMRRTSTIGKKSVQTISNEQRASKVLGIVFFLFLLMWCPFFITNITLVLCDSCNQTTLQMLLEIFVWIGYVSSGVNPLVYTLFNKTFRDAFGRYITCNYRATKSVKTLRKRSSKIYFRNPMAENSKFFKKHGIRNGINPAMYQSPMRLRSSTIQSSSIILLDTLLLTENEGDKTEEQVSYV
Cytochrome P450 2C9, sequence (P11712 whole entry): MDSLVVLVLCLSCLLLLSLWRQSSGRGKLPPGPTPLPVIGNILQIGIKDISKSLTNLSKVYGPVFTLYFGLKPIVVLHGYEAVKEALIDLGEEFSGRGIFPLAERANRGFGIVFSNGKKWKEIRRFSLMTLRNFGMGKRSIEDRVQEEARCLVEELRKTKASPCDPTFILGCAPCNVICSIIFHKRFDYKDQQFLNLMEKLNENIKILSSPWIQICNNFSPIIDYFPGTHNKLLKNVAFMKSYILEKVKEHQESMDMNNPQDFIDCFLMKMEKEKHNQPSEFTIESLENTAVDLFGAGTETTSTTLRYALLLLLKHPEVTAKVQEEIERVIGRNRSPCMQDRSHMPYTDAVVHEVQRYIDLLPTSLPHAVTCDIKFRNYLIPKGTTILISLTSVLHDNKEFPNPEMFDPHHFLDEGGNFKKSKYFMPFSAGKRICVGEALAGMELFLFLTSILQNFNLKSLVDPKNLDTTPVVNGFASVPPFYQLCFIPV

Work on `O=C(O)CCc1cc(F)c(OCc2c(C(F)(F)F)ccn2-c2ccc(Cl)cc2)c(F)c1` yielded an EC [1] of 32 nM, an Activity [2] of 17067 pg/mL and a Ratio EC50 [3] of 42. The Activity [4] was 16966 pg/mL, the Activity [5] was 10% and the clearance [6] was 3.2 mL/min/kg. The EC50 [7] was 0.137 µM, the Activity [8] was -83% and the AUC [9] was 4920 mg/dL·min. The half-life [10] was 2.2 h, the Activity [11] was -54% and the half-life [12] was 0.85 h. It also gave a Cmax [13] of 11600 ng/mL, an EC50 [14] of 3.52 µM and a half-life [15] of 4.14 h. The INH [16] was 7 µM, the Activity [17] was -1080 pg/mL and the Activity [18] was “Non-Toxic”. For the same molecule, the clearance [19] was 4.9 mL/min/kg, the Ratio EC50 [20] was 18 and the Activity [21] was “Non-Toxic”. The concentration [22] was 8.64 µM, the Activity [23] was “Non-Toxic” and the inhibition [24] was 62%. For the same molecule, the bioavailability [25] was 145%, the F [26] was 166% and the Activity [27] was 201 mg/dL. For the same molecule, the INH [28] was over 10 µM and the Activity [29] was -16.4 mg/dL.
